Reference: ChEMBL document CHEMBL1140315, “Design and synthesis of the first generation of novel potent, selective, and in vivo active (benzothiazol-2-yl)acetonitrile inhibitors of the c-Jun N-terminal kinase” (J Med Chem, 2005)
pIC50: −log10 of the molar value. One block for each compound: values may come before it.

Experiments:
[1] = target: Mitogen-activated protein kinase 10 (Rattus norvegicus, UniProt P49187); assay: Inhibition of rat c-Jun N-terminal kinase 3
Jurkat = assay: Ability to inhibit IL-2 production induced with phorbol-12, myristate-13 acetate and ionomycin in Jurkat T cell at the concentration of 10 uM; type: functional; details: Homo sapiens
In short: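 Jurkat human T cell leukemia cells in RPMI 1640 with 10% heat-inactivated FCS, plated at 2 × 10⁵ cells/well. Compounds added in 0.1% DMSO and preincubated 30 min at 37 °C. Cells then stimulated with PMA + ionomycin (0.1 and 1 µM final) for 24 h at 37 °C. IL-2 in the supernatant measured by sandwich ELISA against a recombinant human IL-2 standard.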

[2] = target: Protein kinase C alpha type (Homo sapiens, UniProt P17252); assay: Inhibition of protein kinase C alpha
[3] = Inhibition of PI3k-gamma
[4] = target: Proto-oncogene tyrosine-protein kinase Src (Homo sapiens, UniProt P12931); assay: Inhibition of c-SRC tyrosine kinase
Sequence of Proto-oncogene tyrosine-protein kinase Src (P12931 2-536 limits assumed): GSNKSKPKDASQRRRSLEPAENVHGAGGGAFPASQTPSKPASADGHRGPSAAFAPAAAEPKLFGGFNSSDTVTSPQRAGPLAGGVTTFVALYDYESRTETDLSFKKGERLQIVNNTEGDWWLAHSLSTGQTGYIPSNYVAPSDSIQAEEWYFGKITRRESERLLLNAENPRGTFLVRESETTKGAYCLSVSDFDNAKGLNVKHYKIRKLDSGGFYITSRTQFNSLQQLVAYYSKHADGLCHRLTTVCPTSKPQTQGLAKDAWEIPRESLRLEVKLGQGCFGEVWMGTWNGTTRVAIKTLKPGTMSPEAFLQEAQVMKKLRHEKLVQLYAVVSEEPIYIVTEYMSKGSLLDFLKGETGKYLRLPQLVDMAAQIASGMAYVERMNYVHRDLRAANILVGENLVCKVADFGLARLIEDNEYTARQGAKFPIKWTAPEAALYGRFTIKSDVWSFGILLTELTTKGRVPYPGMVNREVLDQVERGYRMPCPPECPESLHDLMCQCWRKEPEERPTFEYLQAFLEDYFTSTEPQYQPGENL

[5] = Inhibition of p56 lck tyrosine kinase
[6] = target: Tyrosine-protein kinase Blk (Homo sapiens, UniProt P51451); assay: Inhibition of BLK; Range is 5-10
[7] = target: Serine/threonine-protein kinase Sgk1 (Homo sapiens, UniProt O00141); assay: Inhibition of SGK; Range is 5-10
Sequence of Serine/threonine-protein kinase Sgk1 (O00141 whole entry): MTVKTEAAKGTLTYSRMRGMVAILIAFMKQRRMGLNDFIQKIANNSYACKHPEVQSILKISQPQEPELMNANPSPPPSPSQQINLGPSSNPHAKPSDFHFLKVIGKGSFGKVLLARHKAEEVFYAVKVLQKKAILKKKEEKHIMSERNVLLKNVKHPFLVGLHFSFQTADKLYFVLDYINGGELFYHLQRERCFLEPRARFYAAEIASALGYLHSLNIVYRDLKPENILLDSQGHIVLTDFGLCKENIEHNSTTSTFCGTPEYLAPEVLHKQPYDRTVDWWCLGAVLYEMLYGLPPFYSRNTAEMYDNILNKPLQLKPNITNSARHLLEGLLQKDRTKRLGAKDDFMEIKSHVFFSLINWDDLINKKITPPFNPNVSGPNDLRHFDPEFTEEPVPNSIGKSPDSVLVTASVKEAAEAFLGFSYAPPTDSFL

[8] = target: Dual specificity mitogen-activated protein kinase kinase 6 (Homo sapiens, UniProt P52564); assay: Inhibition of Mitogen activated protein kinase 6; Range is 5-10
[9] = target: Dual specificity mitogen-activated protein kinase kinase 7 (Homo sapiens, UniProt O14733); assay: Inhibition of mitogen activated protein kinase kinase 7 beta
Sequence of Dual specificity mitogen-activated protein kinase kinase 7 (O14733 whole entry): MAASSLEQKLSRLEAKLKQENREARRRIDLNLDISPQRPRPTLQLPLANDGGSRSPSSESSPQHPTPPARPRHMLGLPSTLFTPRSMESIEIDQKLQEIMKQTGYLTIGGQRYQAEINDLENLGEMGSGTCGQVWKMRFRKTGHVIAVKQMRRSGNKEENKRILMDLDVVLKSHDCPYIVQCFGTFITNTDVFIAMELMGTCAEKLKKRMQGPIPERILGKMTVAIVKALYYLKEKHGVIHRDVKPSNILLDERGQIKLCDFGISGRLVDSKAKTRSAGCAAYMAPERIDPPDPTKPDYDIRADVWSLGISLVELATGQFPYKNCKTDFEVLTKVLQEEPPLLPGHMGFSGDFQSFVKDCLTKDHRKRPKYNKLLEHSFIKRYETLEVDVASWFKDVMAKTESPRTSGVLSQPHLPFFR

[10] = target: MAP kinase-activated protein kinase 5 (Homo sapiens, UniProt Q8IW41); assay: Inhibition of protein kinase PRAK
[11] = target: RAC-alpha serine/threonine-protein kinase (Homo sapiens, UniProt P31749); assay: Inhibition of AKT kinase
[12] = target: Serine/threonine-protein kinase Chk1 (Homo sapiens, UniProt O14757); assay: Inhibition of CHK1 kinase
[13] = target: Mitogen-activated protein kinase 3 (Homo sapiens, UniProt P27361); assay: Inhibition of ERK1 kinase
Sequence of Mitogen-activated protein kinase 3 (P27361 whole entry): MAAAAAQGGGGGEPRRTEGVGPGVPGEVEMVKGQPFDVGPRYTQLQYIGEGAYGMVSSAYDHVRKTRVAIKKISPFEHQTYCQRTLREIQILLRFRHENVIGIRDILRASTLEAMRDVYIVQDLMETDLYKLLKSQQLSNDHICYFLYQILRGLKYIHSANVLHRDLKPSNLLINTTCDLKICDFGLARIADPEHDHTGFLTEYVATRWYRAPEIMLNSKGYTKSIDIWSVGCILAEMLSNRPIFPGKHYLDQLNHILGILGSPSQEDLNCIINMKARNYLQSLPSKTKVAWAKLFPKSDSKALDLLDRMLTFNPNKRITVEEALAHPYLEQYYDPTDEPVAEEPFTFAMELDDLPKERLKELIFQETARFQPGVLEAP

[14] = target: Inhibitor of nuclear factor kappa-B kinase subunit beta (Homo sapiens, UniProt O14920); assay: Inhibition of IKKB kinase
[15] = target: 3-phosphoinositide-dependent protein kinase 1 (Homo sapiens, UniProt O15530); assay: Inhibitory concentration against PDK 1
[16] = target: Dual specificity mitogen-activated protein kinase kinase 4 (Homo sapiens, UniProt P45985); assay: Inhibition of Mitogen activated protein kinase kinase 4
[17] = target: Dual specificity mitogen-activated protein kinase kinase 1 (Homo sapiens, UniProt Q02750); assay: Inhibition of mitogen activated protein kinase kinase 1 (MEK1)
[18] = target: Cyclin-dependent kinase 2/cyclin A (Homo sapiens, UniProt P24941); assay: Inhibition of CDK2/cyclin A; type: protein-complex assay
[19] = target: Mitogen-activated protein kinase 8 (Homo sapiens, UniProt P45983); assay: Inhibition of c-Jun N-Terminal kinase 1
Sequence of Mitogen-activated protein kinase 8 (P45983 whole entry): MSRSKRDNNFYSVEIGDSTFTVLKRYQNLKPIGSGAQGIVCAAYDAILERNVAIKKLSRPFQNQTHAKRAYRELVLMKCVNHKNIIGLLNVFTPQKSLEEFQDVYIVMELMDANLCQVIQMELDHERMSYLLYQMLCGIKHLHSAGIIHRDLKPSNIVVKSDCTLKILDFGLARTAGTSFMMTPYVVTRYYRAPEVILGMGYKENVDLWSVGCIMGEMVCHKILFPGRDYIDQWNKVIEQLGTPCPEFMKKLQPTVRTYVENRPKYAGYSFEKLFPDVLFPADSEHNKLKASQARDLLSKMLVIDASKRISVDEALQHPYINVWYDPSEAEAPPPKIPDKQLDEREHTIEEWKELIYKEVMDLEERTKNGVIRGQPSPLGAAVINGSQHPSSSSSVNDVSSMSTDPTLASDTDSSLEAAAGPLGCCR

[20] = target: Mitogen-activated protein kinase 9 (Homo sapiens, UniProt P45984); assay: Inhibitory concentration against c-Jun N-Terminal kinase 2
Sequence of Mitogen-activated protein kinase 9 (P45984 whole entry): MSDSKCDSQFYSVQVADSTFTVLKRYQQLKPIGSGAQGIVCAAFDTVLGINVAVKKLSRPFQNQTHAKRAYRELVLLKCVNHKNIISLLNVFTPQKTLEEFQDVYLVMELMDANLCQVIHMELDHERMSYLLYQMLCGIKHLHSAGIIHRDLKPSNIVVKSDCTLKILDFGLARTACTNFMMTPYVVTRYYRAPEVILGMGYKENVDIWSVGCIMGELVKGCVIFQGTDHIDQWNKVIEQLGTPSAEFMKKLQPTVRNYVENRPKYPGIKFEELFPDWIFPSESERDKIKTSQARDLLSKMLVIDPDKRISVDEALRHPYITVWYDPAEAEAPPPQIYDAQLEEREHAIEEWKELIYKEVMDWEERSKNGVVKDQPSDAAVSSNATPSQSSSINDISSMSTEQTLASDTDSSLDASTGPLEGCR

[21] = target: RAF proto-oncogene serine/threonine-protein kinase (Homo sapiens, UniProt P04049); assay: Inhibition of RAF proto-oncogene serine/threonine protein kinase
[22] = target: Ribosomal protein S6 kinase alpha-5 (Homo sapiens, UniProt O75582); assay: Inhibition of MSK-1 kinase; Range is 5-10
Sequence of Ribosomal protein S6 kinase alpha-5 (O75582 whole entry): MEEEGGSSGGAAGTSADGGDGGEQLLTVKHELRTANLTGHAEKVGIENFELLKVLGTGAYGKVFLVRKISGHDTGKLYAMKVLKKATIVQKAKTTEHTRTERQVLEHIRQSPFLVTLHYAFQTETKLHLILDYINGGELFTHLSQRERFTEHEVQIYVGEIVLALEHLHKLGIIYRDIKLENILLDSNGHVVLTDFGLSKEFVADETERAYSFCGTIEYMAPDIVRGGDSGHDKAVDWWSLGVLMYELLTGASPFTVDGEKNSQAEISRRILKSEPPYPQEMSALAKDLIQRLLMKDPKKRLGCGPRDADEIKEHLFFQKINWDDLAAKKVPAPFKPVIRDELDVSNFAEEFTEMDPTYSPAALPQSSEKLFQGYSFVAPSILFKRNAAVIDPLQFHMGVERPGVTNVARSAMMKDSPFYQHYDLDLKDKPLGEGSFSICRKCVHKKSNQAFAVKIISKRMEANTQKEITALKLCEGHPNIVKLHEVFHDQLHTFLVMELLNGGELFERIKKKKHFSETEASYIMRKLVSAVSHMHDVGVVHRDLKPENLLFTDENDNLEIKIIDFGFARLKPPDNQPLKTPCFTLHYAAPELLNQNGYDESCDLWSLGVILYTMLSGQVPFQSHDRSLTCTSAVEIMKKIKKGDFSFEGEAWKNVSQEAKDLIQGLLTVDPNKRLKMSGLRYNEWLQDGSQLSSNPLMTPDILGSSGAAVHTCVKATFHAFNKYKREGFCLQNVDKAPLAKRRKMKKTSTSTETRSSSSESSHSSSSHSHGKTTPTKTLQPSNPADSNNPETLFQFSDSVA

[23] = target: Rho-associated protein kinase 2 (Homo sapiens, UniProt O75116); assay: Inhibition of protein kinase ROCK2; Range is 5-10
Mus musculus = assay: Dose administered orally to decrease TNF alpha plasma level in mice; type: functional; details: po
In short: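 Groups of six mice. LPS endotoxin (O111:B4, 0.3 mg/kg) given i.p. 15 min later. Plasma TNF-α measured by ELISA in heparinized blood collected by decapitation. Data given as mean ± SEM, analysed by one-way ANOVA with Dunnett's t-test.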

[24] = Oral bioavailability in rat; type: ADME, organism-based; details: in vivo, read-out: Bioavailabiility
[25] = target: MAP kinase-activated protein kinase 2 (Homo sapiens, UniProt P49137); assay: Inhibition of MAP kinase-activated protein kinase 2
[26] = target: Ribosomal protein S6 kinase (P70S6K) (Homo sapiens, UniProt P23443+Q9UBS0); assay: Inhibition of p70S6K; type: protein-complex assay
Sequence of Ribosomal protein S6 kinase (P70S6K) (Q9UBS0 whole entry): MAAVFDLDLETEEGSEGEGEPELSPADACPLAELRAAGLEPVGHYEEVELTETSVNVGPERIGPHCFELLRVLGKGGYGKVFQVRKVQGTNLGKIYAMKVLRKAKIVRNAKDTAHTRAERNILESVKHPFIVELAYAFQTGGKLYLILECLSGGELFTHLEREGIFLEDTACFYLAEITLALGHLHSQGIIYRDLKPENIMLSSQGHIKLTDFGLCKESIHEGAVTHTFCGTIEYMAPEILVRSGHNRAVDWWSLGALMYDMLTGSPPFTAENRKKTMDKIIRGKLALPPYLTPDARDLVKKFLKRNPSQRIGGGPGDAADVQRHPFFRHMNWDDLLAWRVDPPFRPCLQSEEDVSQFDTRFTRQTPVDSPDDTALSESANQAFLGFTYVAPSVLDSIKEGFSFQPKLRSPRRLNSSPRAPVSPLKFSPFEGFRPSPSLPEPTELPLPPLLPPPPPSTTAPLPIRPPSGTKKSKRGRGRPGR
Sequence of Ribosomal protein S6 kinase (P70S6K) (P23443 whole entry): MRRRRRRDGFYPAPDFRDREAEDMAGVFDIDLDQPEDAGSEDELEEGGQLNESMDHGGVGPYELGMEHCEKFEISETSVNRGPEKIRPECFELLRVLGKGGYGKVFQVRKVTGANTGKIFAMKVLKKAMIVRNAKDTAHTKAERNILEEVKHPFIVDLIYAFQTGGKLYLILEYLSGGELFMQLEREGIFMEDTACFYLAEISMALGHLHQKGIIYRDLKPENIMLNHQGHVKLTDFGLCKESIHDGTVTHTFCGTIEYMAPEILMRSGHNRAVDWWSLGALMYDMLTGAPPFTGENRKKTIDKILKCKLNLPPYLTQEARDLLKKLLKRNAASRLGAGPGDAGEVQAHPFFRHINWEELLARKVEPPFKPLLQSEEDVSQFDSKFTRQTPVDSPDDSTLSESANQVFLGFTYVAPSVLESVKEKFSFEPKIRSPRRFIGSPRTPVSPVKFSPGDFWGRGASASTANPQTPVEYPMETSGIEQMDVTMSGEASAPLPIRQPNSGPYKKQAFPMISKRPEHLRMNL

[27] = target: Mitogen-activated protein kinase 14 (Homo sapiens, UniProt Q16539); assay: Inhibition of MAP kinase p38 alpha

Sequence of Mitogen-activated protein kinase 10 (P49187 whole entry): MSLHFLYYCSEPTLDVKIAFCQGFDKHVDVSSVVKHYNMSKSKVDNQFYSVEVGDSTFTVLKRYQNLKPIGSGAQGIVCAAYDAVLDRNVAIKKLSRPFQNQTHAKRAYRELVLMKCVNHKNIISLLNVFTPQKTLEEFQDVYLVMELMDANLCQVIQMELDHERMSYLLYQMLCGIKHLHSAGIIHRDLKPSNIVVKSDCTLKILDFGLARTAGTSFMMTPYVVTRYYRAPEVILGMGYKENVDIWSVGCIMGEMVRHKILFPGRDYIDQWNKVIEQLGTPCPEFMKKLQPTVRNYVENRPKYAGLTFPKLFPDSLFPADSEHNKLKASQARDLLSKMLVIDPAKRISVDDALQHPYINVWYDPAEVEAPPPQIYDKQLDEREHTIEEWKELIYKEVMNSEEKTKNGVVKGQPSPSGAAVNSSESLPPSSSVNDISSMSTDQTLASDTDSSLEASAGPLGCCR

Compound: N#C/C(=C1/Nc2cc(C(F)(F)F)ccc2S1)c1ccnc(Cl)n1
pIC50 [1]: 6.00

Compound: CN1/C(=C(/C#N)c2ccnc(Cl)n2)Sc2ccccc21
pIC50 [1]: < 5.30

Compound: Cn1cncc1CCNc1nccc(/C(C#N)=C2\Nc3ccccc3S2)n1
inhibition at 10 µM (Jurkat): 100%

Compound: COC1CCN(c2nccc(/C(C#N)=C3\Nc4ccccc4S3)n2)CC1
pIC50 [1]: 5.14

Compound: N#C/C(=C1/Nc2ccccc2S1)c1ccnc(NCCn2cncn2)n1
pIC50 [1]: 6.40

Compound: CN(C)c1nccc(/C(C#N)=C2\Nc3ccccc3S2)n1
pIC50 [1]: 5.03

Compound: CN1CCN(c2nccc(/C(C#N)=C3\Nc4ccccc4S3)n2)CC1
pIC50 [1]: 5.17

Compound: N#C/C(=C1/Nc2ccccc2S1)c1ccnc(Cl)n1
pIC50 [1]: 6.60
inhibition at 10 µM (Jurkat): 90%

Compound: N#C/C(=C1/Nc2ccccc2S1)c1ccnc(NCCN2CCOCC2)n1
pIC50 [1]: 6.12

Compound: COCCNc1nccc(/C(C#N)=C2\Nc3ccccc3S2)n1
pIC50 [1]: 6.09

Compound: N#C/C(=C1/Nc2ccccc2S1)c1cc(Br)nc(Cl)n1
pIC50 [1]: 6.46

Compound: N#C/C(=C1/Nc2ccccc2S1)c1ccnc(N2CCOCC2)n1
pIC50 [1]: 5.54

Compound: N#C/C(=C1/Nc2ccccc2S1)c1ccnc(NCCN2CCCCC2)n1
pIC50 [1]: 5.43

Compound: N#C/C(=C1/Nc2ccccc2S1)c1ccnc(NCCCn2ccnc2)n1
pIC50 [1]: 6.83
inhibition at 10 µM (Jurkat): 31%

Compound: N#C/C(=C1/Nc2ccccc2S1)c1ccnc(NCCc2cccnc2)n1.O=C(O)C(F)(F)F.O=C(O)C(F)(F)F
pIC50 [2]: < 5.00
pIC50 [3]: < 5.00
pIC50 [4]: 5.96
pIC50 [5]: < 5.00
pIC50 [6]: 5.00
pIC50 [7]: 5.00
pIC50 [8]: 5.00
pIC50 [9]: < 5.00
pIC50 [10]: < 5.00
pIC50 [11]: < 5.00
pIC50 [12]: < 5.00
pIC50 [13]: < 5.00
pIC50 [14]: < 5.00
pIC50 [15]: < 5.00
pIC50 [16]: < 5.00
pIC50 [17]: < 5.00
pIC50 [18]: 5.85
pIC50 [19]: 6.82
pIC50 [20]: 6.66
pIC50 [21]: 5.92
pIC50 [22]: 5.00
pIC50 [23]: 5.00
ED50 (Mus musculus): 3 mg/kg
inhibition at 10 µM (Jurkat): 90%
bioavailability [24]: 38%
pIC50 [25]: < 5.00
pIC50 [26]: < 5.00
pIC50 [27]: 5.32

Compound: N#C/C(=C1/Nc2ccccc2S1)c1ccnc(N)n1
pIC50 [1]: 5.12

Compound: N#C/C(=C1/Nc2ccccc2S1)c1ccnc(NCCCO)n1
pIC50 [1]: 6.18

Compound: N#C/C(=C1/Nc2ccccc2S1)c1ccnc(NCc2nn[nH]n2)n1
pIC50 [1]: < 5.30

Compound: N#C/C(=C1/Nc2ccccc2S1)c1ccnc(N2CCNCC2)n1
pIC50 [1]: 5.18

Compound: N#CC(=C1Nc2ccccc2N1)c1nc(Cl)ncc1Br
pIC50 [1]: < 5.30

Compound: CCO/C(O)=C(\c1ccnc(Cl)n1)c1nc2ccccc2s1
pIC50 [1]: < 5.30

Compound: CNc1nccc(/C(C#N)=C2\Nc3ccccc3S2)n1
pIC50 [1]: 6.02

Compound: Cc1cc(/C(C#N)=C2\Nc3ccccc3S2)nc(Cl)n1
pIC50 [1]: < 5.30

Compound: CN(C)CCCNc1nccc(/C(C#N)=C2\Nc3ccccc3S2)n1
pIC50 [1]: 5.78

Compound: N#C/C(=C1/Nc2ccccc2S1)c1ccnc(NCCCn2cccn2)n1
pIC50 [1]: 6.23

Compound: CN1CCN(CCCNc2nccc(/C(C#N)=C3\Nc4ccccc4S3)n2)CC1
inhibition at 10 µM (Jurkat): 83%

Compound: CCCN(CCC)c1nccc(/C(C#N)=C2\Nc3ccccc3S2)n1
pIC50 [1]: < 5.30

Compound: CNCCCN(C)c1nccc(/C(C#N)=C2\Nc3ccccc3S2)n1
pIC50 [1]: 5.88

Compound: CCCN(CCCNc1nccc(/C(C#N)=C2\Nc3ccccc3S2)n1)C(=O)CC
pIC50 [1]: 5.87

Compound: CN(C)CCNc1nccc(/C(C#N)=C2\Nc3ccccc3S2)n1
pIC50 [1]: 5.89

Compound: N#C/C(=C1/Nc2ccccc2S1)c1ccnc(NN)n1
pIC50 [1]: 6.30

Compound: N#C/C(=C1/Nc2ccccc2S1)c1ccncn1
pIC50 [1]: < 5.30

Compound: N#C/C(=C1/Nc2ccccc2S1)c1cccc(Cl)n1
pIC50 [1]: < 5.30

Compound: N#C/C(=C1/Nc2ccccc2S1)c1ccnc(NCCCN2CCOCC2)n1
pIC50 [1]: 6.39

Now from value to compound, other results behind:

pIC50 [1]: 6.47
Compound: N#C/C(=C1/Nc2ccccc2S1)c1ccnc(NCc2ccncc2)n1

pIC50 [1]: < 5.30
Compound: Cc1ccc(CCNc2nccc(/C(C#N)=C3\Nc4ccccc4S3)n2)cc1

pIC50 [1]: 6.22
Compound: N#C/C(=C1/Nc2ccccc2S1)c1ccnc(NCCc2ccc([N+](=O)[O-])cc2)n1

pIC50 [1]: 6.56
Compound: N#C/C(=C1/Nc2ccccc2S1)c1ccnc(NCCc2ccccc2F)n1
inhibition at 10 µM (Jurkat): 90%

pIC50 [1]: 6.29
Compound: N#C/C(=C1/Nc2ccccc2S1)c1ccnc(NCCO)n1

pIC50 [1]: 7.39
Compound: N#C/C(=C1/Nc2ccccc2S1)c1ccnc(NCCc2ccc(S(N)(=O)=O)cc2)n1

pIC50 [1]: < 5.30
Compound: N#C/C(=C1/Nc2ccccc2S1)c1ccnc(NCCc2cccc(Cl)c2)n1

pIC50 [1]: 7.10
Compound: N#C/C(=C1/Nc2ccccc2S1)c1ccnc(NCCc2ccc(N)cc2)n1
inhibition at 10 µM (Jurkat): 80%

pIC50 [1]: 7.10
Compound: N#C/C(=C1/Nc2ccccc2S1)c1ccnc(NCCc2c[nH]cn2)n1
inhibition at 10 µM (Jurkat): 80%

pIC50 [1]: 6.19
Compound: N#C/C(=C1/Nc2ccccc2S1)c1ccnc(NCc2ccccn2)n1

pIC50 [1]: 6.47
Compound: N#C/C(=C1/Nc2ccccc2S1)c1ccnc(NCc2cccnc2)n1
inhibition at 10 µM (Jurkat): 95%

pIC50 [1]: 5.19
Compound: N#C/C(=C1/Nc2ccccc2S1)c1ccnc(NCc2ccccc2)n1

pIC50 [1]: 5.74
Compound: N#C/C(=C1/Nc2ccccc2S1)c1ccnc(NCCc2cccc(F)c2)n1

pIC50 [1]: 6.60
Compound: N#C/C(=C1/Nc2ccccc2S1)c1ccnc(NCCc2ccccn2)n1
inhibition at 10 µM (Jurkat): 60%

pIC50 [1]: 5.46
Compound: N#C/C(=C1/Nc2ccccc2S1)c1ccnc(NCCc2ccc(O)cc2)n1

pIC50 [1]: < 5.30
Compound: N#C/C(=C1/Nc2ccccc2S1)c1ccnc(NCCc2ccccc2)n1

pIC50 [1]: < 5.30
Compound: N#C/C(=C1/Nc2ccccc2S1)c1ccnc(NCCc2ccc(Br)cc2)n1

pIC50 [1]: < 5.30
Compound: CCCNc1nccc(/C(C#N)=C2\Nc3ccccc3S2)n1

pIC50 [1]: 5.51
Compound: COc1ccc(CCNc2nccc(/C(C#N)=C3\Nc4ccccc4S3)n2)cc1

pIC50 [1]: 6.15
Compound: N#C/C(=C1/Nc2ccccc2S1)c1ccnc(NCCCN)n1

pIC50 [1]: < 5.30
Compound: N#C/C(=C1/Nc2ccccc2S1)c1ccnc(NCCc2ccc(Cl)c(Cl)c2)n1

pIC50 [1]: 5.83
Compound: N#C/C(=C1/Nc2ccccc2S1)c1ccnc(NCCN)n1

pIC50 [1]: 7.19
Compound: Cn1cnc(CCNc2nccc(/C(C#N)=C3\Nc4ccccc4S3)n2)c1

pIC50 [1]: < 5.30
Compound: N#C/C(=C1/Nc2ccccc2S1)c1ccnc(NCCc2ccc(F)cc2)n1
inhibition at 10 µM (Jurkat): 0%

pIC50 [1]: 6.34
Compound: N#C/C(=C1/Nc2ccccc2S1)c1ccnc(NCCn2ccc3ccccc32)n1
